# Experimental data of several laboratories.
# Lines come from different studies, so protocols differ.
# Read-out: cell growth or viability
SMILES,cell line,technique,time,IC50
Nc1ccn([C@@H]2O[C@H](CO)[C@@H](O)C2(F)F)c(=O)n1,MP41,ATP luminescence,72 h,76.9 nM
CO[C@H]1[C@H](O[C@H]([C@H]2O[C@@H](n3ccc(=O)[nH]c3=O)[C@H](O)[C@@H]2O)[C@H](NCCCNC(=O)[C@@H](NC(=O)[C@@H](NC(=O)N[C@H](C(=O)O)C(C)C)[C@@H]2CCN=C(N)N2)[C@@H](OC(=O)CCCCCCCCCCCCN(O)C(=N)N)C(C)C)C(=O)O)O[C@H](CN)[C@H]1O,SK-BR-3,WST-1,,590 nM
C[C@H]1[C@H](C)CC[C@]2(C)CC[C@]3(C)C(=CC(=O)[C@@H]4[C@@]5(C)CC[C@@H](O)[C@](C)(C(=O)NCc6cn(-c7ccccc7C(F)(F)F)nn6)[C@@H]5CC[C@]43C)[C@H]12,HDF,MTT,24 h,103000 nM
N#Cc1ccc(-c2cc(COc3cc(=O)oc4ccccc34)on2)cc1,HL-60,MTS,72 h,> 100000 nM
C[C@H]1COCCN1c1nc(N2CCOC[C@@H]2C)c2ccc(-c3cccc(C(=O)NCCOCCOCCOCCONC(=O)c4ccc(F)c(F)c4Nc4ccc(I)cc4F)c3)nc2n1,D54,WST-1,72 h,22800 nM
O=C(NO)c1ccc(Cn2cnc3c(Nc4ccc(F)c(Cl)c4)ncnc32)cc1,U-266,MTT,72 h,1460 nM
COc1cc(C(=O)c2nc(-c3cccc4[nH]nnc34)c[nH]2)cc(OC)c1OC,M14,MTS,72 h,53.2 nM
C/C(=N/NC(=O)c1cn(-c2ccccc2)nc1-c1ccc(Br)cc1)c1c(O)cc(C)oc1=O,Vero,MTT,48 h,192000 nM
Cc1noc(C)c1-c1cc(C(O)(c2ccccn2)c2ccccn2)c2nc(C3CC3)[nH]c2c1,MP41,ATP luminescence,72 h,104 nM
CC(=O)O[C@@]12CO[C@@H]1C[C@H](O)[C@@]1(C)C(=O)[C@H](O)C3=C(C)[C@@H](OC(=O)[C@H](O)[C@@H](NC(=O)OC(C)(C)C)c4ccccc4)C[C@@](O)([C@@H](OC(=O)c4ccccc4)[C@H]21)C3(C)C,SK-BR-3,MTT,24 h,> 50 µg/mL
Nc1ccccc1NC(=O)c1ccc(Cn2cnc3c(Nc4ccc(Cl)cc4)ncnc32)cc1,U-266,MTT,72 h,330 nM
CCCNC(=S)N/N=C/c1cccc2cc3ccccc3nc12,SK-BR-3,MTT,48 h,> 50000 nM
Cc1noc2c1-c1ccc(-c3cnn(C)c3)cc1C(c1ccc(Cl)cc1)=N[C@H]2CC(N)=O,MP41,ATP luminescence,72 h,376 nM
COc1cc(C(=O)c2nc(-c3cccc4cc[nH]c34)c[nH]2)cc(OC)c1OC,M14,MTS,72 h,27.3 nM
S=C(N/N=C/c1cccc2cc3ccccc3nc12)Nc1ccccc1,SK-BR-3,MTT,48 h,> 50000 nM
N#Cc1ccc(-c2cc(CNc3cccc4cccnc34)on2)cc1,HL-60,MTS,72 h,16500 nM
COc1cc(C(=O)c2nc(-c3ccncc3)c[nH]2)cc(OC)c1OC,M14,MTS,72 h,> 1000 nM
C[C@H]1[C@H](C)CC[C@]2(C)CC[C@]3(C)C(=CC(=O)[C@@H]4[C@@]5(C)CC[C@@H](O)[C@](C)(C(=O)NCc6cn(-c7ccc(F)cc7)nn6)[C@@H]5CC[C@]43C)[C@H]12,HDF,MTT,24 h,108000 nM
O=C(NO)c1ccc(Cn2cnc3c(Nc4ccc(Cl)cc4)ncnc32)cc1,U-266,MTT,72 h,630 nM
COc1cc(C(=O)c2nc(-c3cccc4c3CC(=O)N4)c[nH]2)cc(OC)c1OC,M14,MTS,72 h,9.5 nM
